Experimental data: publication PMC3748600 (Chembiochem : a European journal of chemical biology, 2012)

How the values were obtained:
[1] = target: T1, CB1 receptor (Homo sapiens, UniProt P21554); experiment: Cannabinoid CB1 receptor binding assay; settings: read-out: CB1 Ki; human recombinant CB1 in HEK-293 cells, [3H]CP-55940 0.5 nM
[2] = target: T2, CB2 receptor (Homo sapiens, UniProt P34972); experiment: Cannabinoid CB2 receptor binding assay; settings: read-out: CB2 Ki; human recombinant CB2 in HEK-293 cells, [3H]CP-55940 0.5 nM
T2 sequence (P34972 whole entry): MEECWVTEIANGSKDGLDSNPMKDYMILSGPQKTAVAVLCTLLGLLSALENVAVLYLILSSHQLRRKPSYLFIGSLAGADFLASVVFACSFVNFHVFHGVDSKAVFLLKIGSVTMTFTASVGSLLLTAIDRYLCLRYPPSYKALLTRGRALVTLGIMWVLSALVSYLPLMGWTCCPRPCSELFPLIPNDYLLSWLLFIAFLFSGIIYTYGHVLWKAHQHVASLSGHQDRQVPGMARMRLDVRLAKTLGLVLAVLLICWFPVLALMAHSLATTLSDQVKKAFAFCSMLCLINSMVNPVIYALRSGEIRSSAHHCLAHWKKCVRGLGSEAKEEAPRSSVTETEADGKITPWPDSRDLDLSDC

[3] = target: T1, CB1 receptor; experiment: cAMP functional assay, forskolin-stimulated, CHO-K1 cells expressing CB1; type: cell-based; settings: through CB1 receptor
[4] = target: T2, CB2 receptor; experiment: cAMP functional assay, forskolin-stimulated, CHO-K1 cells expressing CB2; type: cell-based; settings: through CB2 receptor
[5] = target: T3, fatty acid amide hydrolase (FAAH) (Homo sapiens, UniProt O00519); experiment: FAAH inhibitor enzyme assay; type: biochemical; settings: tested at 10 and 100 μM
T3 sequence (O00519 1-579): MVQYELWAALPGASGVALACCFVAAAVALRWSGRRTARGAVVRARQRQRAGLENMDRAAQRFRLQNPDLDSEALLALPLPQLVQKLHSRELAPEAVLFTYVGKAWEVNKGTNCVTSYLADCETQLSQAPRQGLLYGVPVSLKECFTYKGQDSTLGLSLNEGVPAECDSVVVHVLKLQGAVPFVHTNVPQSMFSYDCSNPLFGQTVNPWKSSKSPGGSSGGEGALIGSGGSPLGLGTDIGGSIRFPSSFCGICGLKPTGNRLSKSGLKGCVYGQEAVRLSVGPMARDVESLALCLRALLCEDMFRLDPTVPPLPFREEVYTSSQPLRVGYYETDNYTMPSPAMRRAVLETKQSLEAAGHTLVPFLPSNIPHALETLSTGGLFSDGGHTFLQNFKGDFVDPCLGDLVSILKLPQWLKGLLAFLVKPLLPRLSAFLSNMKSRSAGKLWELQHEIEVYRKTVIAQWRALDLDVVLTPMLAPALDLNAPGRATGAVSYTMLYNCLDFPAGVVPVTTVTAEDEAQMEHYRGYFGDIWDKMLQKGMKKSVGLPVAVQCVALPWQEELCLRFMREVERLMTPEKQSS
Method in brief: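 Kit FAAH enzyme was preincubated in assay buffer with the test compound (10 and 100 μM) or solvent control. The reaction was started with AMC arachidonoyl amide substrate (20 μM final) and run for 30 min at 37 °C. Fluorescence was read at ex 350 nm / em 455 nm.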

[6] = system: NO production in RAW 264.7 mouse macrophage cells; experiment: NO assay in LPS-induced RAW 264.7 macrophages; type: cell-based; settings: read-out: IC50, inhibition of NO production; LPS-induced RAW 264.7, 24 h
Method in brief: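 Mouse RAW 264.7 cells in DMEM with 10% FBS, 5% CO2, seeded at 2 × 10^4 cells/well. After 24 h, test compound or solvent control (1% EtOH) was added, then LPS (0.5 μg/mL). Medium nitrite was measured after 24 h by Griess reagent: sulfanilamide, then naphthylethylenediamine-HCl, 5 min each at RT in the dark, A540. Quantified against a 0–100 μM nitrite standard curve; duplicates.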

[7] = system: RAW 264.7 cells; experiment: Cellular viability of RAW 264.7 macrophages; type: cell-based, mouse; settings: RAW 264.7, up to 25 μM
[8] = system: HT-29 colon adenocarcinoma cells; experiment: Cell viability assay; type: cell-based; settings: 48 h, MTT
Method in brief: (§1)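 Cells grown in DMEM with 10% FBS at 37 °C, 5% CO2. Seeded at 10,500 cells/well (MCF7) or 11,000 cells/well (HT-29). After 24 h, treated with various concentrations of the test compound or solvent control (1% EtOH). Viability was read by MTT after 48 h.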

[9] = system: MCF7 breast cancer cells; experiment: Cell viability assay; type: cell-based; settings: up to 100 μM, 48 h, MTT
Method in brief: as §1

[10] = system: human cannabinoid receptor CB1; settings: cited from earlier work
[11] = system: a different cell line; settings: cited from earlier work

T1 sequence (P21554 whole entry): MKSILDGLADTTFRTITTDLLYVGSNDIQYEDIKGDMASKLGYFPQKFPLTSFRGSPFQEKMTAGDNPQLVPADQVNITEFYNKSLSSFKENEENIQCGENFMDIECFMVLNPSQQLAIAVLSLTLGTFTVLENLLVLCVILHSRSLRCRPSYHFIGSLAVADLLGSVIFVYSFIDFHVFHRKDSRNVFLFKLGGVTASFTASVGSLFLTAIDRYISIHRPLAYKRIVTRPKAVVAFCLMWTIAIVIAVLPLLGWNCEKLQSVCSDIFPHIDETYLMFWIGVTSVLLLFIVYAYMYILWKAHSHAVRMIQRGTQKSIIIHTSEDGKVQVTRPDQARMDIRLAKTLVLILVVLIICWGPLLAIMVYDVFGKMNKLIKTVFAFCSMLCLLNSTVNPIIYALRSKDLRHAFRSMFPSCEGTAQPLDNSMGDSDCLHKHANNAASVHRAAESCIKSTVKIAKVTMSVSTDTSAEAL

CCCCCCC[C@@H](C/C=C/CCC(=O)N(C)C/C(=C/Cl)C/C(=C\C(=O)N1CC(O)CC1=O)OC)OC (stereo partly shown) [Compound 6, malyngamide B]
Ki [1]: 3.6 µM
Ki [2]: 2.6 µM
Functional mode at CB1 (inhibition of forskolin-stimulated cAMP accumulation) [3]: cannabinoid receptor agonists
Functional mode at CB2 (inhibition of forskolin-stimulated cAMP accumulation) [4]: cannabinoid receptor agonists
FAAH inhibition [5]: no considerable inhibitory effects
IC50 [6]: 6.2 µM
Effect on cellular viability [7]: without affecting cellular viability
IC50 ([8]; read-out: IC50, cytotoxicity to HT-29 cells): 26 µM

CCCCCCCCCCCCC/C=C/CCC(=O)N[C@H](CO)COC [Compound 5, Serinolamide B]
Ki [1]: 16.4 µM
Ki [2]: 5.2 µM
Functional mode at CB1 (inhibition of forskolin-stimulated cAMP accumulation) [3]: cannabinoid receptor agonists
Functional mode at CB2 (inhibition of forskolin-stimulated cAMP accumulation) [4]: cannabinoid receptor agonists
FAAH inhibition [5]: no considerable inhibitory effects
IC50 [6]: > 25 µM
Cytotoxicity against HT-29 ([8]; up to 100 μM): failed to show significant cytotoxicity
Cytotoxicity against MCF7 [9]: failed to show significant cytotoxicity

CCCCCCCCCCCCC/C=C/CCC(=O)N(C)[C@H](CO)COC [Compound 4, serinolamide A]
Selectivity for the CB1 receptor over CB2 ([10]; human CB1 vs CB2 binding): more than 5 fold
Ki ([10]; read-out: CB1 Ki, human CB1): 1.3 µM
Cytotoxic properties [11]: showed some cytotoxic properties
